Source: ChEMBL document CHEMBL4011658 (J Med Chem, 2017)
≈ marks a conversion by molar mass, not a printed value. Calls of active or inactive are those of the source. No cut-off for these calls is given here. Residues, ends and D or L forms follow the SMILES beside them. *: point of attachment. Boc = CC(C)(C)OC(=O)*; NHBn = c1ccc(CN*)cc1

Columns and labels:
LLC-PK1 = experiment: Cytotoxicity against pig LLC-PK1 cells assessed as reduction in cell viability after 48 hrs by neutral red uptake assay; type: cell-based, Sus scrofa; settings: llc-pk1, 48 h
Method in brief: (§1)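 Cells seeded at 25 000 per well and grown 24 h to confluence, then exposed to peptides up to 10 μg/mL for 48 h; viability by modified neutral red uptake; doxorubicin positive control, DMSO negative control.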

Aspergillus = experiment: Antifungal activity against Aspergillus; type: functional
Escherichia coli = experiment: Antibacterial activity against Escherichia coli ATCC 35218 after 16 to 20 hrs by alamar blue dye based CLSI method; type: functional
SK-OV-3 = experiment: Cytotoxicity against human SKOV3 cells assessed as reduction in cell viability after 48 hrs by neutral red uptake assay; type: cell-based; settings: sk-ov-3, 48 h; method in brief: as §1
BT-549 = experiment: Cytotoxicity against human BT549 cells assessed as reduction in cell viability after 48 hrs by neutral red uptake assay; type: cell-based; settings: bt-549, 48 h; method in brief: as §1
Candida = experiment: Antifungal activity against Candida; type: functional
Cryptococcus neoformans = experiment: Antifungal activity against Cryptococcus neoformans ATCC 90113 after 70 to 74 hrs by alamar blue dye based CLSI method; type: functional
SK-MEL = experiment: Cytotoxicity against human SK-MEL cells assessed as reduction in cell viability after 48 hrs by neutral red uptake assay; type: cell-based; method in brief: as §1
Vero = experiment: Cytotoxicity against African green monkey Vero cells assessed as reduction in cell viability after 48 hrs by neutral red uptake assay; type: cell-based; settings: chlorocebus sabaeus; method in brief: as §1
[1] = Selectivity index, ratio of cytotoxicity against human SK-MEL cells to IC50 for Cryptococcus neoformans ATCC 90113; type: toxicity, cell-based; settings: read-out: Selectivity Index
[2] = Selectivity index, ratio of cytotoxicity against human BT549 cells to IC50 for Cryptococcus neoformans ATCC 90113; type: toxicity, cell-based; settings: read-out: Selectivity Index
[3] = Selectivity index, ratio of cytotoxicity against African green monkey VERO cells to IC50 for Cryptococcus neoformans ATCC 90113; type: toxicity, cell-based; settings: read-out: Selectivity Index
[4] = Selectivity index, ratio of cytotoxicity against pig LLC-PK1 cells to IC50 for Cryptococcus neoformans ATCC 90113; type: toxicity, cell-based; settings: read-out: Selectivity Index
[5] = Selectivity index, ratio of cytotoxicity against human SKOV3 cells to IC50 for Cryptococcus neoformans ATCC 90113; type: toxicity, cell-based; settings: read-out: Selectivity Index

In the case of `CC(C)(C)OC(=O)N[C@@H](Cc1c[nH]c(-c2ccc(-c3ccccc3)cc2)n1)C(=O)N[C@@H](Cc1c[nH]c2ccccc12)C(=O)N[C@@H](Cc1c[nH]c(-c2ccc(-c3ccccc3)cc2)n1)C(=O)NCc1ccccc1`, the Activity (LLC-PK1) is reported as > 10 µg/mL, the Activity (Aspergillus) is reported as “inactive” and the Activity (Escherichia coli) is reported as “inactive”. For the same compound, the Activity (SK-OV-3) was > 10 µg/mL, the Activity (BT-549) was > 10 µg/mL and the Activity (Candida) was “inactive”. The IC50 (Cryptococcus neoformans) was > 20 µg/mL, the Activity (SK-MEL) was > 10 µg/mL and the Activity (Vero) was > 10 µg/mL.

With `COC(=O)[C@H](Cc1c[nH]c(-c2ccccc2)n1)NC(=O)[C@H](Cc1c[nH]c2ccccc12)NC(=O)[C@H](Cc1c[nH]c(-c2ccccc2)n1)NC(=O)OC(C)(C)C` the Activity (LLC-PK1) was > 10 µg/mL, the selectivity ratio [1] was > 1.1 and the Activity (Aspergillus) was “inactive”. For the same compound, the Activity (Escherichia coli) was “inactive”, the Activity (SK-OV-3) was > 10 µg/mL and the Activity (BT-549) was > 10 µg/mL. The Activity (Candida) was “inactive”, the IC50 (Cryptococcus neoformans) was 9.14 µg/mL (≈ 12.3 µM) and the MFC (Cryptococcus neoformans) was > 20 µg/mL. For the same compound, the MIC (Cryptococcus neoformans) was > 20 µg/mL, the Activity (SK-MEL) was > 10 µg/mL and the selectivity ratio [2] was > 1.1. For the same compound, the selectivity ratio [3] was > 1.1, the selectivity ratio [4] was > 1.1 and the Activity (Vero) was > 10 µg/mL. For the same compound, the selectivity ratio [5] was > 1.1.

For `N[C@@H](Cc1c[nH]c(-c2ccc(-c3ccccc3)cc2)n1)C(=O)N[C@@H](Cc1c[nH]c2ccccc12)C(=O)N[C@@H](Cc1c[nH]c(-c2ccc(-c3ccccc3)cc2)n1)C(=O)NCc1ccccc1`, the Activity (LLC-PK1) was > 10 µg/mL, the selectivity ratio [1] was > 7.1 and the Activity (Aspergillus) was “inactive”. The Activity (Escherichia coli) was “inactive”, the Activity (SK-OV-3) was > 10 µg/mL and the Activity (BT-549) was > 10 µg/mL. For the same compound, the Activity (Candida) was “inactive”, the IC50 (Cryptococcus neoformans) was 1.4 µg/mL (≈ 1.61 µM) and the MFC (Cryptococcus neoformans) was 2.5 µg/mL (≈ 2.87 µM). The MIC (Cryptococcus neoformans) was 2.5 µg/mL (≈ 2.87 µM), the Activity (SK-MEL) was > 10 µg/mL and the selectivity ratio [2] was > 7.1. For the same compound, the selectivity ratio [3] was > 7.1, the selectivity ratio [4] was > 7.1 and the Activity (Vero) was > 10 µg/mL. For the same compound, the selectivity ratio [5] was > 7.1.

With `COC(=O)[C@H](Cc1c[nH]c(-c2ccccc2)n1)NC(=O)[C@H](Cc1c[nH]c2ccccc12)NC(=O)[C@@H](N)Cc1c[nH]c(-c2ccccc2)n1` the Activity (LLC-PK1) was > 10 µg/mL, the selectivity ratio [1] was > 2.7 and the Activity (Aspergillus) was “inactive”. For the same compound, the Activity (Escherichia coli) was “inactive”, the Activity (SK-OV-3) was > 10 µg/mL and the Activity (BT-549) was > 10 µg/mL. For the same compound, the Activity (Candida) was “inactive”, the IC50 (Cryptococcus neoformans) was 3.71 µg/mL (≈ 5.75 µM) and the MFC (Cryptococcus neoformans) was 10 µg/mL (≈ 15.5 µM). For the same compound, the MIC (Cryptococcus neoformans) was 10 µg/mL (≈ 15.5 µM), the Activity (SK-MEL) was > 10 µg/mL and the selectivity ratio [2] was > 2.7. For the same compound, the selectivity ratio [3] was > 2.7, the selectivity ratio [4] was > 2.7 and the Activity (Vero) was > 10 µg/mL. For the same compound, the selectivity ratio [5] was > 2.7.

With `COC(=O)[C@H](Cc1c[nH]c(-c2ccc(C(C)(C)C)cc2)n1)NC(=O)[C@H](Cc1c[nH]c2ccccc12)NC(=O)[C@H](Cc1c[nH]c(-c2ccc(C(C)(C)C)cc2)n1)NC(=O)OC(C)(C)C` the Activity (LLC-PK1) was > 10 µg/mL, the selectivity ratio [1] was > 7.9 and the Activity (Aspergillus) was “inactive”. For the same compound, the Activity (Escherichia coli) was “inactive”, the Activity (SK-OV-3) was > 10 µg/mL and the Activity (BT-549) was > 10 µg/mL. For the same compound, the Activity (Candida) was “inactive”, the IC50 (Cryptococcus neoformans) was 1.27 µg/mL (≈ 1.48 µM) and the MFC (Cryptococcus neoformans) was 5 µg/mL (≈ 5.83 µM). The MIC (Cryptococcus neoformans) was 5 µg/mL (≈ 5.83 µM), the Activity (SK-MEL) was > 10 µg/mL and the selectivity ratio [2] was > 7.9. The selectivity ratio [3] was > 7.9, the selectivity ratio [4] was > 7.9 and the Activity (Vero) was > 10 µg/mL. The selectivity ratio [5] was > 7.9.

With `CC(C)(C)OC(=O)N[C@@H](Cc1cnc[nH]1)C(=O)N[C@@H](Cc1c[nH]c2ccccc12)C(=O)N[C@@H](Cc1cnc[nH]1)C(=O)NCc1ccccc1` (Boc-His-Trp-His-NHBn) the Activity (LLC-PK1) was > 10 µg/mL, the selectivity ratio [1] was > 12.5 and the Activity (Aspergillus) was “inactive”. For the same compound, the Activity (Escherichia coli) was “inactive”, the Activity (SK-OV-3) was > 10 µg/mL and the Activity (BT-549) was > 10 µg/mL. The Activity (Candida) was “inactive”, the MFC (Cryptococcus neoformans) was 1.25 µg/mL (≈ 1.87 µM) and the MIC (Cryptococcus neoformans) was 1.25 µg/mL (≈ 1.87 µM). The Activity (SK-MEL) was > 10 µg/mL, the selectivity ratio [2] was > 12.5 and the selectivity ratio [3] was > 12.5. The selectivity ratio [4] was > 12.5, the Activity (Vero) was > 10 µg/mL and the selectivity ratio [5] was > 12.5.

For `Cc1ccc(-c2nc(C[C@H](NC(=O)[C@H](Cc3c[nH]c4ccccc34)NC(=O)[C@@H](N)Cc3c[nH]c(-c4ccc(C)cc4)n3)C(=O)NCc3ccccc3)c[nH]2)cc1`, the Activity (LLC-PK1) was > 10 µg/mL, the selectivity ratio [1] was > 1.8 and the Activity (Aspergillus) was “inactive”. For the same compound, the Activity (Escherichia coli) was “inactive”, the Activity (SK-OV-3) was > 10 µg/mL and the Activity (BT-549) was > 10 µg/mL. For the same compound, the Activity (Candida) was “inactive”, the IC50 (Cryptococcus neoformans) was 5.56 µg/mL (≈ 7.43 µM) and the MFC (Cryptococcus neoformans) was 10 µg/mL (≈ 13.4 µM). For the same compound, the MIC (Cryptococcus neoformans) was 10 µg/mL (≈ 13.4 µM), the Activity (SK-MEL) was > 10 µg/mL and the selectivity ratio [2] was > 1.8. The selectivity ratio [3] was > 1.8, the selectivity ratio [4] was > 1.8 and the Activity (Vero) was > 10 µg/mL. For the same compound, the selectivity ratio [5] was > 1.8.

With `COc1ccc(-c2nc(C[C@H](NC(=O)[C@H](Cc3c[nH]c4ccccc34)NC(=O)[C@@H](N)Cc3c[nH]c(-c4ccc(OC)cc4)n3)C(=O)NCc3ccccc3)c[nH]2)cc1` the Activity (LLC-PK1) was > 10 µg/mL, the selectivity ratio [1] was > 1.4 and the Activity (Aspergillus) was “inactive”. For the same compound, the Activity (Escherichia coli) was “inactive”, the Activity (SK-OV-3) was > 10 µg/mL and the Activity (BT-549) was > 10 µg/mL. For the same compound, the Activity (Candida) was “inactive”, the IC50 (Cryptococcus neoformans) was 7.2 µg/mL (≈ 9.23 µM) and the MFC (Cryptococcus neoformans) was > 20 µg/mL. The MIC (Cryptococcus neoformans) was > 20 µg/mL, the Activity (SK-MEL) was > 10 µg/mL and the selectivity ratio [2] was > 1.4. The selectivity ratio [3] was > 1.4, the selectivity ratio [4] was > 1.4 and the Activity (Vero) was > 10 µg/mL. For the same compound, the selectivity ratio [5] was > 1.4.

With `CC(C)(C)OC(=O)N[C@@H](Cc1c[nH]c(-c2ccc(C(C)(C)C)cc2)n1)C(=O)N[C@@H](Cc1c[nH]c2ccccc12)C(=O)N[C@@H](Cc1c[nH]c(-c2ccc(C(C)(C)C)cc2)n1)C(=O)NCc1ccccc1` the Activity (LLC-PK1) was > 10 µg/mL, the Activity (Aspergillus) was “inactive” and the Activity (Escherichia coli) was “inactive”. For the same compound, the Activity (SK-OV-3) was > 10 µg/mL, the Activity (BT-549) was > 10 µg/mL and the Activity (Candida) was “inactive”. For the same compound, the IC50 (Cryptococcus neoformans) was > 20 µg/mL, the Activity (SK-MEL) was > 10 µg/mL and the Activity (Vero) was > 10 µg/mL.

With `Cc1ccc(-c2nc(C[C@H](NC(=O)OC(C)(C)C)C(=O)N[C@@H](Cc3c[nH]c4ccccc34)C(=O)N[C@@H](Cc3c[nH]c(-c4ccc(C)cc4)n3)C(=O)NCc3ccccc3)c[nH]2)cc1` the Activity (LLC-PK1) was > 10 µg/mL, the Activity (Aspergillus) was “inactive” and the Activity (Escherichia coli) was “inactive”. For the same compound, the Activity (SK-OV-3) was > 10 µg/mL, the Activity (BT-549) was > 10 µg/mL and the Activity (Candida) was “inactive”. The IC50 (Cryptococcus neoformans) was 12.6 µg/mL (≈ 14.9 µM), the MFC (Cryptococcus neoformans) was > 20 µg/mL and the MIC (Cryptococcus neoformans) was > 20 µg/mL. For the same compound, the Activity (SK-MEL) was > 10 µg/mL and the Activity (Vero) was > 10 µg/mL.

For `COC(=O)[C@H](Cc1c[nH]c(-c2ccc(-c3ccccc3)cc2)n1)NC(=O)[C@H](Cc1c[nH]c2ccccc12)NC(=O)[C@H](Cc1c[nH]c(-c2ccc(-c3ccccc3)cc2)n1)NC(=O)OC(C)(C)C`, the Activity (LLC-PK1) was > 10 µg/mL, the Activity (Aspergillus) was “inactive” and the Activity (Escherichia coli) was “inactive”. For the same compound, the Activity (SK-OV-3) was > 10 µg/mL, the Activity (BT-549) was > 10 µg/mL and the Activity (Candida) was “inactive”. The IC50 (Cryptococcus neoformans) was > 20 µg/mL, the Activity (SK-MEL) was > 10 µg/mL and the Activity (Vero) was > 10 µg/mL.
